In ChEMBL document CHEMBL1268912, “Antidiabetic and antiobesity effects of Ampkinone (6f), a novel small molecule activator of AMP-activated protein kinase” (J Med Chem, 2010):
Activity calls are given as the source filed them. No cut-off for these calls is given here.

Legend:
[1] = Activation of ACC phosphorylation at S79 at 10 uM by Western blotting relative to control
Procedure, shortened: (§1)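 L6 cells, serum-starved 6 h, treated with 10 μM for set times (10 min to 6 h). RIPA lysates (40 μg) run on SDS-PAGE and blotted to nitrocellulose. Blocked in TBS-Tween with 5% milk. Probed overnight at 4 °C with anti-ACC (pS79) or anti-AMPK (pT172) and the total-protein antibodies. HRP secondary antibody, ECL detection.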

[2] = Activation of AMPK assessed as phosphorylation of T172 at 10 uM by Western blotting relative to control; procedure, shortened: as §1
[3] = tested on: C2C12; assay: Increase in AMPK-mediated glucose uptake in mouse C2C12 cells by confocal laser scanning microscopy; assay type: cell-based
Procedure, shortened: (§2)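 C2C12 myocytes were differentiated in 2% horse serum, held in low-glucose serum-free medium for 4 h, then treated for 1 h in glucose-free DMEM at 10 μM. In the CLSM chamber at 37 °C, 5 μM Cy3-Glc-R was injected and images taken every 7 s to follow fluorescence uptake.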

[4] = target: T1, Serine/threonine-protein kinase STK11 (Homo sapiens) (UniProt Q15831); assay: Activation of LKB1 expressed in human HeLa cells assessed as increase in AMPK phosphorylation; assay type: cell-based
T1 sequence (whole entry): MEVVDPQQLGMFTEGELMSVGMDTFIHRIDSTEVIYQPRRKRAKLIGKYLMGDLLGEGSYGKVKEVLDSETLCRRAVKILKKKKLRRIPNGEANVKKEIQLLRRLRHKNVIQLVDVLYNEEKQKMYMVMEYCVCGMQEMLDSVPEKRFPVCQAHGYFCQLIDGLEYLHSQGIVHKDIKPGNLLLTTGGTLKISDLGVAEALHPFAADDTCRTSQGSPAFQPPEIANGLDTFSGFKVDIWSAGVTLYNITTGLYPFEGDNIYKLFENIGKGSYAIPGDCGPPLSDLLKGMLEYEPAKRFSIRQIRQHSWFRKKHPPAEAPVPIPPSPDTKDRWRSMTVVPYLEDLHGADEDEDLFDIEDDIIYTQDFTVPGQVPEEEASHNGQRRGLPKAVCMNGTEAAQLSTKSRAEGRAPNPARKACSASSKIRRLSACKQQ
Procedure, shortened: (§3)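 HeLa cells lack endogenous LKB1. They were transfected for 24 h with HA-tagged LKB1 in pcDNA3.1 or mock-transfected. After 6 h serum starvation, cells were exposed to 10 μM for set times. Lysates were immunoblotted for AMPK (pT172), total AMPK and HA.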

[5] = Induction of AMPK phosphorylation in […] cells […]; assay type: cell-based; details: L6, 10 min
[6] = tested on: C2L12; assay: Induction of AMPK phosphorylation in mouse […] cells after 1 hr
[7] = tested on: 3T3-L1; assay: Induction of AMPK phosphorylation in mouse 3T3L1 cells after 1 hr
[8] = target: AMP-activated protein kinase, AMPK (Homo sapiens) (UniProt P54646+O43741+P54619+Q9UGJ0+Q9Y478+Q13131+Q9UGI9); assay: Induction of AMPK phosphorylation in human HeLa cells; assay type: cell-based; procedure, shortened: as §3
[9] = tested on: Mus musculus; assay: Antiobesity activity in diet induced obese mouse assessed as change in body weight at 10 mg/kg, sc qd; assay type: functional, organism-based; design: dose 10 mg/kg
Procedure, shortened: (§4)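 DIO C57BL/6J males (high-fat diet, 60% of calories from fat, for 8 weeks) were given 10 mg/kg/day sc in PEG400 or vehicle for 30 days, n = 7 per group. Body weight and food intake were recorded every 3 days.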

[10] = tested on: Mus musculus; assay: Antidiabetic activity in diet induced obese mouse assessed as reduction in glucose level at 10 mg/kg, sc qd; assay type: functional, organism-based; design: dose 10 mg/kg
Procedure, shortened: (§5)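 DIO mice were male C57BL/6J fed a 60%-fat diet from 4 weeks of age for 8 weeks. Dosed 10 mg/kg/day sc in PEG400 or vehicle for 1 month, n = 7 per group. Serum insulin was measured by mouse insulin ELISA and blood glucose by glucometer. Mean ± SD; Student's t test/ANOVA.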

[11] = tested on: C2C12; assay: Increase in AMPK-mediated glucose uptake in mouse C2C12 cells assessed as increase in fluorescent intensity by confocal laser scanning microscopy; assay type: cell-based; procedure, shortened: as §2
[12] = tested on: Mus musculus; assay: Antiobesity activity in diet induced obese mouse assessed as change in food intake at 10 mg/kg, sc qd; assay type: functional, organism-based; design: dose 10 mg/kg; procedure, shortened: as §4
[13] = tested on: 3T3-L1; assay: Induction of ACC phosphorylation in mouse 3T3L1 cells after 1 hr
[14] = tested on: L6 (Rattus norvegicus); assay: Increase in AMPK-mediated glucose uptake in rat L6 cells by confocal laser scanning microscopy in presence of compound C
[15] = tested on: Mus musculus; assay: Induction of AMPK phosphorylation in diet induced obese mouse liver at 10 mg/kg, sc qd by immunoblotting; assay type: functional, organism-based; design: dose 10 mg/kg
Procedure, shortened: (§6)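 DIO mice were dosed 10 mg/kg/day sc in PEG400 or vehicle for 1 month, n = 7 per group, then fasted 24 h. Liver and muscle lysates were immunoblotted for phospho-AMPK/ACC and the total proteins.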

[16] = tested on: Mus musculus; assay: Induction of AMPK phosphorylation in diet induced obese mouse muscle at 10 mg/kg, sc qd by immunoblotting; assay type: functional, organism-based; design: dose 10 mg/kg; procedure, shortened: as §6
[17] = tested on: C2L12; assay: Induction of ACC phosphorylation in mouse […] cells after 1 hr
[18] = tested on: Mus musculus; assay: Antidiabetic activity in diet induced obese mouse assessed as reduction in insulin level at 10 mg/kg, sc qd; assay type: functional, organism-based; design: dose 10 mg/kg; procedure, shortened: as §5
[19] = tested on: L6; assay: Induction of ACC phosphorylation in […] cells after 10 mins; assay type: cell-based
Procedure, shortened: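 L6, C2C12 or 3T3-L1 cells, serum-starved 6 h, were treated for 1 h with graded concentrations (0–20 μM); L6 cells were also given a 10 μM time course. Lysates were immunoblotted for AMPK pT172, ACC pS79 and the total proteins, with ECL detection.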

Structure (SMILES)	Activity [1]	Activity [2]	also measured
COc1ccc2c(c1)OC(C)(C)c1c-2ccc2c1C(=O)N(c1ccc(C(=O)c3ccccc3)cc1)C2=O	154%	159%	–
COc1ccc2c(c1O)OC(C)(C)c1c-2ccc2c1C(=O)N(c1ccccc1)C2=O	254%	273%	–
COc1ccc2c(c1O)OC(C)(C)c1c-2ccc2c1C(=O)N(C)C2=O	145%	205%	–
COc1ccc2c(c1O)OC(C)(C)c1c-2ccc2c1C(=O)N(c1ccc(C(=O)c3ccccc3)cc1)C2=O [AMPKINONE]	295%	322%	fold change (FC) [3]: 3.2; Activity [4]: Active; EC50 [5]: 4.3 µM; Activity [6]: Dose-dependent effect; Activity [7]: Dose-dependent effect; Activity [8]: Active; Activity [9]: inactive; Activity [10]: Active; Activity [11]: Active; Activity [12]: inactive; Activity [13]: Dose-dependent effect; Activity [14]: inactive; Activity [15]: Active; Activity [16]: Active; Activity [17]: Dose-dependent effect; Activity [18]: Active; Activity [19]: Active
COc1ccc2c(c1O)OC(C)(C)c1c-2ccc2c1C(=O)N(Cc1ccccc1)C2=O	194%	165%	–
COc1ccc2c(c1O)OC(C)(C)c1c-2ccc2c1C(=O)N(c1ccc(Cc3ccccc3)cc1)C2=O	129%	169%	–
COc1ccc2c(c1O)OC(C)(C)c1c-2ccc2c1C(=O)NC2=O	123%	158%	–
COc1ccc2c(c1O)OC(C)(C)c1c-2ccc2c1C(=O)N(c1ccc3c(c1)-c1ccccc1C3=O)C2=O	154%	249%	–
COc1ccc2c(c1O)OC(C)(C)c1c-2ccc2c1C(=O)N(c1ccc(C(C)=O)cc1)C2=O	384%	264%	–
COc1ccc2c(c1O)OC(C)(C)c1c-2ccc2c1C(=O)N(c1ccc(-c3ccccc3)cc1)C2=O	114%	160%	–
COc1ccc2c(c1O)OC(C)(C)c1c-2ccc2c1C(=O)N(c1cccc(-c3ccccc3)c1)C2=O	201%	175%	–
COc1ccc2c(c1O)OC(C)(C)c1c-2ccc2c1C(=O)N(c1ccc(-c3nc4ccccc4o3)cc1)C2=O	91%	92%	–
CC1(C)Oc2ccccc2-c2ccc3c(c21)C(=O)N(c1ccc(C(=O)c2ccccc2)cc1)C3=O	92%	203%	–
CC1(C)Oc2cc(F)ccc2-c2ccc3c(c21)C(=O)N(c1ccc(C(=O)c2ccccc2)cc1)C3=O	156%	186%	–
COc1ccc2c(c1O)OC1(CCCC1)c1c-2ccc2c1C(=O)N(c1ccc(C(=O)c3ccccc3)cc1)C2=O	51%	113%	–
